Data published in PubChem BioAssay AID651877 (Broad Institute, 2012).

Tested on: T. cruzi CAI/72 in BESM cells, trypomastigote emergence microscopy
Experiment: T. cruzi re-emergence after compound removal – imaging, CAI/72 strain, BESM host cells, 20-day treatment, mechanism study for T. cruzi inhibitor project, late-stage follow-up (AID 651877)
Conditions: stronger effect = higher value
Outline: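 Material: BESM cells infected with T. cruzi CAI/72. Schedule: 20-day dosing every other day, then 38-day withdrawal. Signal: daily light microscopy of trypomastigote emergence. Evaluation: trypomastigote emergence timing, absence indicating cure, delay indicating static effect.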

| Structure (SMILES) | day of emergence (at 0.25 µM) [days] | day of emergence (at 0.74 µM) [days] | day of emergence (at 2.2 µM) [days] | normalised slope vs benznidazole |
| --- | --- | --- | --- | --- |
| C[C@@H]1CN([C@H](C)CO)C(=O)c2cccc(NC(=O)c3ccncc3)c2O[C@H]1CN(C)Cc1ccc(Oc2ccccc2)cc1 | 4 | 30 | > 37 | 5.6 |
| C[C@@H]1CN([C@@H](C)CO)C(=O)c2cccc(NC(=O)c3ccncc3)c2O[C@H]1CN(C)Cc1cccc(Cl)c1 | 4 | 17 | 18 | 6 |
| C[C@H](CO)N1C[C@H](C)[C@H](CN(C)Cc2ccc(Oc3ccccc3)cc2)Oc2c(NC(=O)c3ccncc3)cccc2C1=O | 4 | – | – | 70 |
| C[C@H]1CN([C@@H](C)CO)C(=O)c2cccc(NC(=O)c3ccncc3)c2O[C@H]1CN(C)Cc1ccc(Oc2ccccc2)cc1 | 4 | – | – | 70 |
| CC(C)N1C[C@@H](C)[C@H](CN(C)Cc2cccc(Oc3ccccc3)c2)Oc2c(NC(=O)c3ccncc3)cccc2C1=O | 18 | – | – | 66 |
| O=C(Cn1ccnc1[N+](=O)[O-])NCc1ccccc1 | -14 | 1 | 6 | 8 |
| C[C@H]1CN([C@@H](C)CO)C(=O)c2cccc(NC(=O)c3ccncc3)c2O[C@@H]1CN(C)Cc1ccc(Oc2ccccc2)cc1 | 4 | – | – | 70 |
| C[C@@H]1CN([C@@H](C)CO)C(=O)c2cccc(NC(=O)c3ccncc3)c2O[C@H]1CN(C)Cc1ccc(Cl)cc1 | 4 | 15 | 17 | 6 |
| C[C@@H]1CN([C@H](C)CO)C(=O)c2cccc(NC(=O)c3ccncc3)c2O[C@H]1CN(C)Cc1ccccc1 | 4 | – | – | 70 |
| C[C@@H]1CN([C@@H](C)CO)C(=O)c2cccc(NC(=O)c3ccncc3)c2O[C@H]1CN(C)Cc1ccc(Oc2ccccc2)cc1 | 4 | > 37 | – | 20 |
